A short description of data set [1]: melting temperature; fluorescence melt of hairpins on a sequencing array, two-state fit, raised by 9.35 °C to match UV melts. To be noted: sodium 0.088 M. In a few lines: (§1)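 Melting temperature and folding enthalpy were obtained by bootstrapped two-state fitting. Fits used Cy3 fluorescence of library hairpins with annealed Cy3 and quencher oligos on a sequenced MiSeq flow cell, imaged in 50 mM Na-HEPES pH 8.0, 25 mM NaCl in 2.5 °C steps up to 60 °C and normalised to pre-quench Cy3 and control constructs. Four replicates were combined by inverse-variance weighting, and fitted temperatures were raised by 9.35 °C to match UV melts.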

Data set [2] is described as follows: folding enthalpy; higher = less favourable; fluorescence melt of hairpins on a sequencing array, two-state fit. To be noted: sodium 0.088 M. In a few lines:
as §1

For the sequence GTCCGTGCGAAAGCAGAC (((..(((....)))))), the Tm in data set [1] came to 32.4 °C. Further, in data set [2], the folding enthalpy was -13.8 kcal/mol.
For GCTAACGAAAGTTGAAGC ((((((....)))..))) the same measures were 34.6 °C and -15.2 kcal/mol.
For GGATGGTCGAAAGACTCC (((..(((....)))))) the same measures were 32.9 °C and -14.2 kcal/mol.
For GGTTAGGGAAACTTAACC (((((.(....).))))), in data set [1], the Tm was 37.6 °C. For the same sequence, the folding enthalpy in data set [2] is -25.1 kcal/mol.
As to GGGGCCGAAAGGCAGCCC ((((((....)))..))), the Tm in data set [1] was found to be 54 °C. For the same sequence, the folding enthalpy in data set [2] is -14.6 kcal/mol.
For GATCACTGGGTGATC ((((((...)))))) the same measures were 57.3 °C and -33.1 kcal/mol.
The corresponding values for GCAGCGGCGAAAGCCTGC (((..(((....)))))) are 52.2 °C and -12.9 kcal/mol.
For GAGTATGGAAACATACCC (.(((((....))))).) the same measures were 31.4 °C and -19.4 kcal/mol.
With GGGAAAACGAAAGTTCCC (((..(((....)))))), the Tm in data set [1] turned out to be 43.5 °C. The folding enthalpy in data set [2] is -27.1 kcal/mol.
The corresponding values for GTGTGAGGAAACTTGCAC (((..((....))..))) are 35.1 °C and -28 kcal/mol.
The corresponding values for CGGGTTCGGAAACGACCG (((..(((....)))))) are 39.4 °C and -19.9 kcal/mol.
As for GGAGTCGAAAGACTCTCC ((((((....)))..))), in data set [1], the Tm was 51.6 °C. Besides, the folding enthalpy in data set [2] was -10.2 kcal/mol.
GGAGCCGGAAACGGCCCC ((.((((....)))).)): the Tm in data set [1] was 58.5 °C. For the same sequence, in data set [2], the folding enthalpy is -15.5 kcal/mol.
As to GTTGTAGGAAACCACAAC (((((.(....).))))), in data set [1], the Tm was found to be 39.9 °C. Besides, in data set [2], the folding enthalpy was -32.5 kcal/mol.
Turning to GCTACTGCGAAAGCAAGC (((..(((....)))))), the Tm in data set [1] amounted to 34.7 °C. For the same sequence, the folding enthalpy in data set [2] was -11.4 kcal/mol.
For GTAGTTGGAAACAATTAC (((.(((....))).))) the same measures were 34.2 °C and -23.4 kcal/mol.
The corresponding values for GCGGGCGCGAAAGCGCGC (((..(((....)))))) are 63 °C and -7.24 kcal/mol.
The corresponding values for GCGTAGCGAAAGCCTCGC (((..((....))..))) are 44.1 °C and -10.8 kcal/mol.
GATCCGGCAGCGGATC ((((((....)))))): the Tm in data set [1] amounted to 59.4 °C. Further, the folding enthalpy in data set [2] is -37.8 kcal/mol.
GATCTCCACGAGATC ((((((...)))))): in data set [1], the Tm was found to be 53.6 °C. In data set [2], the folding enthalpy was -42 kcal/mol.
For GATCTGTAGCAGATC ((((((...)))))) the same measures were 47.3 °C and -37.4 kcal/mol.
As to GTGGGAGCGAAAGCTCAC (((..(((....)))))), the Tm in data set [1] was found to be 62.9 °C. Moreover, the folding enthalpy in data set [2] is -19.2 kcal/mol.
Consider GATCGGCGCCCGATC ((((((...)))))), for which the Tm in data set [1] was 56.8 °C. Further, the folding enthalpy in data set [2] was -36.4 kcal/mol.
With GCTCAGCGAAAGCACAGC (((..((....))..))), the Tm in data set [1] turned out to be 39.7 °C. In data set [2], the folding enthalpy is -14.9 kcal/mol.
The corresponding values for GGTGCCGGAAACGACACC ((((.((....)).)))) are 54.6 °C and -44.9 kcal/mol.
The corresponding values for GATCATTGGTATGATC ((((((....)))))) are 46.3 °C and -31.8 kcal/mol.
For GATCCCGCTCGGGATC ((((((....)))))) the same measures were 65.8 °C and -34 kcal/mol.
Regarding GGAGGAGGAAACCCCTCC (((((.(....).))))), in data set [1], the Tm was 48.1 °C. Further, the folding enthalpy in data set [2] was -26.7 kcal/mol.
The corresponding values for CGAACGGAAACGTTGTCG ((((((....)))..))) are 36.3 °C and -14.1 kcal/mol.
The corresponding values for GATCCGTATGCGGATC ((((((....)))))) are 63.2 °C and -40.3 kcal/mol.
The corresponding values for GACGAAGCGAAAGCTGTC (((..(((....)))))) are 45.4 °C and -16.7 kcal/mol.
As for GCGAATACGAAAGTACGC (((..(((....)))))), the Tm in data set [1] worked out at 44.9 °C. Further, in data set [2], the folding enthalpy was -25 kcal/mol.
The corresponding values for GCAAGCGCGAAAGCGTGC (((..(((....)))))) are 47.5 °C and -12.5 kcal/mol.
As for GATCGGGGGCCCGATC ((((((....)))))), in data set [1], the Tm came to 59.7 °C. In addition, in data set [2], the folding enthalpy was -40.1 kcal/mol.
For GATCCGAATACGGATC ((((((....)))))) the same measures were 57.5 °C and -38.6 kcal/mol.
For GTAACCGGAAACGGTCAC ((.((((....)))).)) the same measures were 39.7 °C and -17.2 kcal/mol.
For GATCGATCACTCGATC ((((((....)))))) the same measures were 51.2 °C and -41.5 kcal/mol.

These data come from the array DNA melting data of Ke et al. (doi:10.1101/2024.01.08.574731).
